Results from ChEMBL document CHEMBL2146419, “Effects of polyphenol compounds on influenza A virus replication and definition of their mechanism of action” (Bioorg Med Chem, 2012).
Active and inactive are the calls of the source. No cut-off for these calls is given here.

Columns and labels:
[1] = system: Influenza A virus; experiment: Antiviral activity against Influenza virus A/Puerto Rico/8/34 H1N1 infected in dog MDCK cells at 10 ug/mL incubated for 2 hrs post-infection followed by compound washout measured after 24 hrs by hemagglutininating unit assay; assay type: functional, organism-based; conditions: A/Puerto Rico/8/1934(H1N1)
How it was run: (§1)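 Compound added to PR8-infected MDCK cells immediately after virus challenge, then removed at 2, 4, 6, 8 or 24 h p.i. Supernatant virus yield was measured by HAU at 24 h p.i. and expressed as a percentage of DMSO-treated control infected cells. Means of two experiments, each in duplicate.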

[2] = system: Influenza A virus; experiment: Antiviral activity against Influenza virus A/Puerto Rico/8/34 H1N1 infected in dog MDCK cells assessed as reduction in nucleoprotein expression at 10 ug/mL after 24 hrs by immunoblotting analysis relative to control; assay type: functional, organism-based; conditions: A/Puerto Rico/8/1934(H1N1)
How it was run: (§2)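 PR8-infected MDCK cells, untreated or treated, were lysed at 24 h. Homogenates were run on 12% gels under reducing conditions, blotted to nitrocellulose and probed with goat polyclonal anti-influenza antibodies. Densitometry was expressed as the ratio of each viral protein to actin, relative to untreated infected cells.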

[3] = system: Influenza A virus; experiment: Antiviral activity against Influenza virus A/Puerto Rico/8/34 H1N1 infected in dog MDCK cells assessed as reduction in hemagglutininin expression at 10 ug/mL after 24 hrs by immunoblotting analysis relative to control; assay type: functional, organism-based; conditions: A/Puerto Rico/8/1934(H1N1); how it was run: as §2
[4] = system: Influenza A virus; experiment: Antiviral activity against Influenza virus A/Puerto Rico/8/34 H1N1 infected in dog MDCK cells assessed as inhibition of viral replication at 10 ug/mL incubated at 1 hr post-infection measured after 24 hrs by hemagglutininating unit assay relative to control; assay type: functional; conditions: A/Puerto Rico/8/1934(H1N1)
How it was run: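 MDCK cells infected with PR8; 1 h after adsorption they were washed, and compound (5–20 μg/ml) or DMSO was added and kept on throughout. Virus released into the supernatant was titrated by HAU assay 24 h p.i. Yield is a percentage of control infected cells given 0.02% DMSO. Means of four experiments, each in duplicate.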

[5] = system: Influenza A virus; experiment: Antiviral activity against Influenza virus A/Puerto Rico/8/34 H1N1 infected in dog MDCK cells assessed as reduction in matrix protein 1 expression at 10 ug/mL after 24 hrs by immunoblotting analysis relative to control; assay type: functional, organism-based; conditions: A/Puerto Rico/8/1934(H1N1); how it was run: as §2
[6] = system: Influenza A virus; experiment: Antiviral activity against Influenza virus A/Puerto Rico/8/34 H1N1 infected in dog MDCK cells at 10 ug/mL incubated for 4 hrs post-infection followed by compound washout measured after 24 hrs by hemagglutininating unit assay; assay type: functional, organism-based; conditions: A/Puerto Rico/8/1934(H1N1); how it was run: as §1
[7] = system: Influenza A virus; experiment: Antiviral activity against Influenza virus A/Puerto Rico/8/34 H1N1 infected in dog MDCK cells at 10 ug/mL incubated for 6 hrs post-infection followed by compound washout measured after 24 hrs by hemagglutininating unit assay relative to control; assay type: functional, A/Puerto Rico/8/1934(H1N1); how it was run: as §1
[8] = system: MDCK; experiment: Inhibition of PKC/p38MAPK-mediated nuclear-cytoplasmic viral nucleoprotein export in dog MDCK cells infected with Influenza virus A/Puerto Rico/8/34 H1N1 measured at 8 hrs post-infection by inmmunofluorescence; assay type: cell-based; conditions: Canis lupus familiaris
How it was run: (§3)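 MDCK cells were infected with PR8 at 1 M.O.I. for single-cycle replication. At 8 h p.i. cells were fixed, permeabilized and stained with DAPI, then with anti-NP primary and FITC-conjugated secondary antibody. NP localization was assessed by fluorescence microscopy.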

[9] = system: Influenza A virus; experiment: Antiviral activity against Influenza virus A/Puerto Rico/8/34 H1N1 infected in dog MDCK cells at 10 ug/mL incubated for 8 hrs post-infection followed by compound washout measured after 24 hrs by hemagglutininating unit assay relative to control; assay type: functional, A/Puerto Rico/8/1934(H1N1); how it was run: as §1
[10] = system: MDCK; experiment: Inhibition of PKC/p38MAPK-mediated nuclear-cytoplasmic viral ribonucleoprotein export in dog MDCK cells infected with Influenza virus A/Puerto Rico/8/34 H1N1 measured at 8 hrs post-infection by inmmunofluorescence; assay type: cell-based; conditions: Canis lupus familiaris; how it was run: as §3
[11] = system: MDCK; experiment: Cytotoxicity against dog MDCK cells assessed as morphological alterations at 20 to 40 ug/mL incubated for 24 hrs followed by compound wash out measured after 24 hrs by microscopic analysis; assay type: cell-based, Canis lupus familiaris
How it was run: (§4)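 Confluent MDCK monolayers plated at 2×10^5/ml were treated after 24 h with compound at 5–40 μg/ml and incubated a further 24 h. Assessed by microscopic examination of morphology, Trypan blue exclusion for viability, and cell counts for multiplication rate.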

[12] = system: Influenza A virus; experiment: Antiviral activity against Influenza virus A/Puerto Rico/8/34 H1N1 infected in dog MDCK cells at 10 ug/mL incubated for 24 hrs post-infection followed by compound washout measured after 24 hrs by hemagglutininating unit assay relative to control; assay type: functional, A/Puerto Rico/8/1934(H1N1); how it was run: as §1
[13] = system: Influenza A virus; experiment: Antiviral activity against Influenza virus A/Puerto Rico/8/34 H1N1 infected in dog MDCK cells assessed as reduction in neuraminidase expression at 10 ug/mL after 24 hrs by immunoblotting analysis relative to control; assay type: functional, A/Puerto Rico/8/1934(H1N1); design: scale not given: the % may be the effect or the level left; how it was run: as §2
[14] = system: Influenza A virus; experiment: Antiviral activity against Influenza virus A/Puerto Rico/8/34 H1N1 infected in dog MDCK cells at 20 ug/mL incubated for 24 hrs post-infection followed by compound washout measured after 24 hrs by hemagglutininating unit assay relative to control; assay type: functional, A/Puerto Rico/8/1934(H1N1); how it was run: as §1
[15] = system: Influenza A virus; experiment: Antiviral activity against Influenza virus A/Puerto Rico/8/34 H1N1 infected in dog MDCK cells at 20 ug/mL incubated for 8 hrs post-infection followed by compound washout measured after 24 hrs by hemagglutininating unit assay relative to control; assay type: functional, A/Puerto Rico/8/1934(H1N1); how it was run: as §1
[16] = system: Influenza A virus; experiment: Antiviral activity against Influenza virus A/Puerto Rico/8/34 H1N1 infected in dog MDCK cells assessed as reduction in nucleoprotein expression at 20 ug/mL after 24 hrs by immunoblotting analysis relative to control; assay type: functional, organism-based; conditions: A/Puerto Rico/8/1934(H1N1); how it was run: as §2
[17] = system: Influenza A virus; experiment: Antiviral activity against Influenza virus A/Puerto Rico/8/34 H1N1 infected in dog MDCK cells at 20 ug/mL incubated for 4 hrs post-infection followed by compound washout measured after 24 hrs by hemagglutininating unit assay; assay type: functional, organism-based; conditions: A/Puerto Rico/8/1934(H1N1); how it was run: as §1
[18] = system: Influenza A virus; experiment: Antiviral activity against Influenza virus A/Puerto Rico/8/34 H1N1 infected in dog MDCK cells at 20 ug/mL incubated for 2 hrs post-infection followed by compound washout measured after 24 hrs by hemagglutininating unit assay; assay type: functional, organism-based; conditions: A/Puerto Rico/8/1934(H1N1); how it was run: as §1
[19] = system: MDCK; experiment: Cytotoxicity against dog MDCK cells assessed as morphological alterations at 40 ug/mL incubated for 24 hrs followed by compound wash out measured after 24 hrs by microscopic analysis; assay type: cell-based, Canis lupus familiaris; how it was run: as §4
[20] = system: Influenza A virus; experiment: Antiviral activity against Influenza virus A/Puerto Rico/8/34 H1N1 infected in dog MDCK cells at 20 ug/mL incubated for 6 hrs post-infection followed by compound washout measured after 24 hrs by hemagglutininating unit assay relative to control; assay type: functional, A/Puerto Rico/8/1934(H1N1); how it was run: as §1
[21] = system: Influenza A virus; experiment: Antiviral activity against Influenza virus A/Puerto Rico/8/34 H1N1 infected in dog MDCK cells assessed as reduction in matrix protein 1 expression at 20 ug/mL after 24 hrs by immunoblotting analysis relative to control; assay type: functional, A/Puerto Rico/8/1934(H1N1); design: scale not given: the % may be the effect or the level left; how it was run: as §2
[22] = system: Influenza A virus; experiment: Antiviral activity against Influenza virus A/Puerto Rico/8/34 H1N1 infected in dog MDCK cells assessed as reduction in hemagglutininin expression at 20 ug/mL after 24 hrs by immunoblotting analysis relative to control; assay type: functional, A/Puerto Rico/8/1934(H1N1); design: scale not given: the % may be the effect or the level left; how it was run: as §2
[23] = system: Influenza A virus; experiment: Antiviral activity against Influenza virus A/Puerto Rico/8/34 H1N1 infected in dog MDCK cells assessed as reduction in neuraminidase expression at 20 ug/mL after 24 hrs by immunoblotting analysis relative to control; assay type: functional, A/Puerto Rico/8/1934(H1N1); design: scale not given: the % may be the effect or the level left; how it was run: as §2

Question: Which results are given for `O=C(/C=C/c1ccc(O)cc1)c1ccc(O)cc1O` [ISOLIQUIRITIGENIN]?
Answer: Activity [1]: inactive; Activity [2]: inactive; Activity [3]: inactive; inhibition at 10 µg/mL [4]: 75%; Activity [5]: inactive; Activity [6]: inactive; Activity [7]: 30%; inhibition [8]: Active; Activity [9]: 55%; inhibition [10]: Active; Activity [11]: Toxic; Activity [12]: 75%; Activity [13]: 42%

Question: `O=C1/C(=C/c2ccc(O)c(O)c2)COC/C1=C\c1ccc(O)c(O)c1` was tested. Which Activity [14] did it give?
Answer: The Activity was 75%.

Question: What about the Activity [15] of the same compound?
Answer: Its Activity is 55%.

Question: What about the Activity [16] of the same compound?
Answer: Its Activity is “Active”.

Question: What about the Activity [17] of the same compound?
Answer: Its Activity is “inactive”.

Question: What about the Activity [18] of the same compound?
Answer: The Activity was “inactive”.

Question: And the Activity [19]?
Answer: Its Activity is “Toxic”.

Question: What about the Activity [20] of the same compound?
Answer: Its Activity is 30%.

Question: What about the Activity [21] of the same compound?
Answer: Its Activity is 62%.

Question: And the Activity [22]?
Answer: The Activity was 25%.

Question: What about the inhibition [10] of the same compound?
Answer: Its inhibition is “Active”.

Question: And the Activity [23]?
Answer: Its Activity is 56%.
